Source: PubChem BioAssay
JMJD2C inh – inhibitors of GASC-1 histone demethylase, primary screen, biochemical, fluorescence, DELFIA europium; Lysine-specific demethylase 4C (Homo sapiens), Q9H3R0; GST-JMJD2C(1-420) H3K9me3 demethylation; inhibition, % at 2.35 µM; hit rate 0.069% among 330,000;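 active means more than half of a compound's replicate wells show inhibition beyond 50%, single wells judged on their own value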;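 further: signal counts dimethyl H3K9 product captured on neutravidin plate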
Lipid droplet – inhibitors of hepatocyte lipid droplet formation, primary screen, imaging, high-throughput imaging, BODIPY stain; AML12 mouse hepatocytes, oleate lipid droplets; hit rate 0.4% among 240,000; inhibition, % at 6.5 µM;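 active means lipid droplet intensity inhibited by at least 50%, with more than 500 cells counted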
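Assay system: AML12 hepatocytes (mouse); Probe or stimulus: oleic acid at 100 µM to induce lipid droplet formation; Dosing: compound at 6.5 µM only; Schedule: compound with oleate, overnight; Detection: fluorescence imaging, 20x objective, two fields per well; Measure: % inhibition of lipid droplet signal.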
procasp7 counter – procaspase-7 activators, primary screen, counter-screen for procaspase-3 activator project, biochemical, absorbance, HTS, human | Caspase-7 (Homo sapiens), P55210 | recombinant procaspase-7, Ac-DEVD-pNA absorbance 405 nm; D23A/D198A/D206A triple mutant, cannot self-cleave; scale: DMSO 0, 5 µM enzyme 100 | activation, % at 8.5 µM | hit rate 0.093% among 330,000;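 active means percent activation above the screen-wide mean plus 3 SD, cut at about 25% in these data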
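Assay system: Uncleavable procaspase-7 mutant enzyme | Input: 2 µM procaspase-7 mutant as dispensed | Timing: 1 h compound preincubation, 2 h substrate cleavage, 25 °C | Repeats: One well per compound | Control set: DMSO wells as 0%, DMSO with 5 µM added PC-7 as 100% | Technique: Epi-absorbance of released pNA at 405 nm, two timepoints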
VLA-4 inh – inhibition in human VLA-4 binding assay, primary screen, VLA-4 allosteric modulator project, MLPCN library, flow cytometry, VLA-4 expressing cells. hit rate 0.2% among 330,000. Integrin alpha-4 (Homo sapiens), P13612. AID 2557, 2010. inhibition, % (about 7 µM as worked out from the volumes in the protocol). ligand binding flow cytometry; in the data active means inhibition above about 50%
GRK2 aptamer HTS – compounds blocking aptamer binding on GRK2 – biochemical, human GRK2, bead flow cytometry, HTS, primary screen. Beta-adrenergic receptor kinase 1 (Homo sapiens), P25098. FAM-aptamer displacement from GRK2. inhibition of aptamer binding, % at 10 µM. hit rate 0.59% among 330,000. AID 488847, 2010;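 active means inhibition of aptamer binding above 40%, roughly 3 SD of noise, on plates passing a quality check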;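 further: median bead fluorescence of bound FAM aptamer so fluorescent compounds give negative values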
procasp3 activ – activators of human procaspase-3 D3A mutant, primary screen, biochemical, absorbance, PC-3 D3A mutant, single concentration; Caspase-3 (Homo sapiens), P42574; hit rate 0.11% among 330,000; activation, % at 8.5 µM; AID 463141, 2010; recombinant procaspase-3 D3A, Ac-DEVD-pNA absorbance 405 nm;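 active means activation above the mean of all tested compounds plus 3 SD, cut at about 21% in these data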
Target sequence (P42574 whole entry D9A/D28A/D175A): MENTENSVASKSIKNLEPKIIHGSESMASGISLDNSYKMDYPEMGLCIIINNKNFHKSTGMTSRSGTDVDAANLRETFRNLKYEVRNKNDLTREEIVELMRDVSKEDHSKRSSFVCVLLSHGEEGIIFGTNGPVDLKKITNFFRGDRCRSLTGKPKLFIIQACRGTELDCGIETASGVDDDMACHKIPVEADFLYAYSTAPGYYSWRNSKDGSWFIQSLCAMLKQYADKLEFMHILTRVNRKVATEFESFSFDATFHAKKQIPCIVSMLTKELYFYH
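Test system: Procaspase-3 D3A mutant; medium: Zinc-free HEPES/NaCl buffer with 0.01% Triton X-100 at pH 7.4; reagent: DEVD-pNA substrate; doses: one concentration, 8.5 µM nominal, 0.8% DMSO; times: 1 h preincubation plus 2 h reaction at 25 °C; signal: Epi-absorbance at 405 nm of released p-nitroaniline, 0 and 120 min; replicates: singlicate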
GRK2 inh confirm – GRK2 aptamer-displacing inhibitors, retest, confirmation, biochemical, cherry pick 1, bead flow cytometry; shares compounds with GRK2 aptamer HTS; bead-bound GRK2, FAM-aptamer displacement; aptamer displacement, % at 10 µM; hit rate 4% among 2,000; AID 504451, 2011;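 active means aptamer displacement above 40%, near three times the noise of non-fluorescent compounds, on plates passing quality checks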;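 further: negative values mostly reflect intrinsic compound fluorescence rather than true enhancement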
FAM quench CP1 – counter-screen for GRK2 aptamer inhibitors: fluorescent aptamer quenchers; shares compounds with GRK2 aptamer HTS; Carboxyfluorescein RNA aptamer on beads, flow cytometry quenching; stronger effect = lower value; fluorescence response (% of DMSO), % at 10 µM; 2,000 tested, under 10 active;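 active means compounds that quench the bead-bound fluorescent RNA probe, cutting fluorescence to under half of the solvent control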;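 further: counterscreen run without GRK2 so only probe quenching by compound is measured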
GRK2 CP2 – GRK2 aptamer-displacing inhibitors, hit retest, confirmation, biochemical, cherry pick 2, bead flow cytometry | shares compounds with GRK2 aptamer HTS | bead-bound GRK2, FAM-aptamer displacement | inhibition of aptamer binding, % at 10 µM | 360 tested, under 10 active;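 active means inhibition of aptamer binding above 40%, about triple the noise seen with nonglowing compounds, on plates passing quality control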;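 further: negative values mostly come from compounds that fluoresce themselves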
FAM quench SP – counter-screen for GRK2 binding hits: quenchers of fluorescent RNA aptamer. shares compounds with GRK2 aptamer HTS. carboxyfluorescein RNA aptamer beads, flow cytometry quenching; stronger effect = lower value. fluorescence response vs DMSO, % at 10 µM. 360 tested, under 10 active;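 active means response vs DMSO under 50%, meaning signal dropped by over half, treated as fluorescence quencher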;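 further: labelled aptamer on streptavidin beads without GRK2 as a quench counter-screen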
Hits are given with their value; – = inactive; · = no result shown. Hits are enriched below; roughly 1.3% of the tested compounds scored in any of these assays.

SMILES	JMJD2C inh	Lipid droplet	procasp7 counter	VLA-4 inh	GRK2 aptamer HTS	procasp3 activ	GRK2 inh confirm	FAM quench CP1	others
CC(Oc1ccc([N+](=O)[O-])cc1Cl)C(=O)Nc1ccc(C(N)=O)cc1 (stereo unspecified)	–	–	–	–	95	–	–	–
COc1cccc(-c2nc(N3CCCC3)c3ccccc3n2)c1O	–	–	–	–	–	–	·	·
COC(=O)[C@H](Cc1c[nH]c2ccccc12)NC(=O)Cc1c[nH]c2ccccc12	–	–	–	–	–	–	·	·
CCOc1ccc(N2C(=O)CC(NC3CCN(C(=O)c4cccs4)CC3)C2=O)cc1 (stereo unspecified)	–	–	–	–	–	–	·	·
Cc1ccccc1CN(C)C(=O)COC(=O)c1ccc2[nH]c(C)c(C)c2c1	–	·	–	–	–	–	·	·
CC1=C(C(=O)OCC2CCCCC2)C(c2ccc(O)cc2)NC(=O)N1 (stereo unspecified)	–	·	–	–	–	–	–	–
O=C(NN1C(=O)/C(=C/C=C/c2ccco2)SC1=S)c1ccncc1	–	–	–	–	79	–	–	–
O=C(CN1CCN(S(=O)(=O)c2ccc(F)cc2)CC1)N1CCOCC1	–	–	–	–	–	–	·	·
O=C(NCCc1cccc(C(F)(F)F)c1)C1CCC(=O)N(C2CC2)C1 (stereo unspecified)	–	–	–	–	–	–	·	·
COc1ccc(NC2CCCN(C(=O)CN3CCOC3=O)C2)cc1 (stereo unspecified)	–	–	–	–	–	–	·	·
COc1cc2nc(-c3cccs3)oc(=O)c2cc1OC	–	·	–	–	74.0	–	–	–
CCOc1ccc(NC(=O)CCC(=O)NNC(=O)c2ccccc2Cl)cc1	–	–	·	–	–	·	·	·
O=C(Cc1ccc(Br)cc1)OCC(=O)N1CCc2ccccc2C1	–	–	–	–	46	–	·	·	GRK2 CP2=–;FAM quench SP=–
Nc1nc(=S)c2ncn(C3OC(CO)C(O)C3O)c2[nH]1 (stereo unspecified)	–	–	–	–	87.0	–	–	–
COc1ccc(-c2cc(C(=O)N(C)Cc3nc4ccccc4c(=O)[nH]3)c3ccccc3n2)cc1OC	–	·	–	–	–	–	–	–
COc1ccccc1NC(=S)N1C2CCC1CC(NC(=O)NC13CC4CC(CC(C4)C1)C3)C2 (stereo unspecified)	–	·	–	–	46	–	–	–
COc1cc(C(=O)Nc2ccn(C)n2)ccc1OC(F)F	–	·	–	–	–	–	·	·
Cc1cc(C)n(C(=O)CNC(=O)c2ccccc2F)n1	–	–	–	–	–	–	·	·
CCCCCC(=O)Nc1cccc(C2=NOC3(C2)C[C@@H](C(N)=O)N(C(=O)c2cc([N+](=O)[O-])cc([N+](=O)[O-])c2)C3)c1 (stereo partly specified)	–	·	–	–	–	–	·	·
CCc1ccc(NC(=O)CSc2nc3ccccc3nc2N2CCCCC2)cc1	–	–	–	–	69	–	–	–
